Activity calls are given as the source filed them. No cut-off for these calls is given here. *1 amine or outer side, *2 acyl side, *3 side chain or, on linkers, in order; H or OH if unused. Where a SMILES comes first, the peptide text is derived from it. The star is where a group is joined. NH(CH2)3O(βDGlc) = OC[C@H]1O[C@@H](OCCCN*)[C@H](O)[C@@H](O)[C@@H]1O; Glutaryl = O=C(CCCC(=O)[*:2])[*:1]
Legend:
[1] = Toxicity in Balb/c nu/nu mouse xenografted with human A549 cells expressing luciferase gene assessed as effect on heart at 9 mg/kg, ip administered every 2 days for seven times measured on day 14 by H and E staining based assay; format: organism-based; conditions: in vivo, 48 h
Method in brief: (§1)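 Male BALB/c nu/nu mice bearing subcutaneous A549-luciferase xenografts received 9 mg/kg peptide i.p. (200 µL) every other day for seven doses, with a PBS control group of five. Heart, liver and kidney were fixed in 10% paraformaldehyde, sectioned and stained with H&E for histology.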

[2] = Stability of the compound in serum (unknown origin) measured up to 48 hrs; format: ADME, cell-free
[3] = tested on: A549; assay: Inhibition of colony formation in human A549 cells at 4 uM supplemented with fresh medium containing compounds every 7 days for 15 days by crystal violet staining based assay; format: functional, cell-based
Method in brief: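 Cells seeded at 300 per plate in 6-well plates; after 36 h exposed to 4 μM peptide, re-added after 7 days. Incubated 15 days total at 37°C, 5% CO2, then colonies stained with 2% crystal violet and quantified; n=3.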

[4] = tested on: A549; assay: Antitumor activity against human A549 cells expressing luciferase gene xenografted in Balb/c nu/nu mouse assessed as increase in apoptotic cells at 9 mg/kg, ip administered every 2 days for seven times measured on day 14 by TUNEL assay; format: functional, organism-based
Method in brief: (§2)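 Male BALB/c nu/nu mice, 4-6 weeks old, carrying subcutaneous A549-luciferase xenografts in the right back. Dosing started when tumors reached 100-200 mm³ (day 0), five per group. Peptide was given at 9 mg/kg i.p. in 200 µL every other day for 7 doses; PBS served as control. Bioluminescent imaging on day 14; tumor size and body weight tracked. Tumors fixed in paraformaldehyde, paraffin-sectioned, TUNEL-stained.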

[5] = target: T1, Solute carrier family 2, facilitated glucose transporter member 1 (Homo sapiens) (UniProt P11166); assay: Binding affinity to GLUT1 in human A549 cells assessed as cytotoxicity by measuring reduction in cell viability at 40 umol/L measured up to 48 hrs in presence of 10% serum by CCK8 assay relative to control; format: cell-based
T1 sequence (whole entry): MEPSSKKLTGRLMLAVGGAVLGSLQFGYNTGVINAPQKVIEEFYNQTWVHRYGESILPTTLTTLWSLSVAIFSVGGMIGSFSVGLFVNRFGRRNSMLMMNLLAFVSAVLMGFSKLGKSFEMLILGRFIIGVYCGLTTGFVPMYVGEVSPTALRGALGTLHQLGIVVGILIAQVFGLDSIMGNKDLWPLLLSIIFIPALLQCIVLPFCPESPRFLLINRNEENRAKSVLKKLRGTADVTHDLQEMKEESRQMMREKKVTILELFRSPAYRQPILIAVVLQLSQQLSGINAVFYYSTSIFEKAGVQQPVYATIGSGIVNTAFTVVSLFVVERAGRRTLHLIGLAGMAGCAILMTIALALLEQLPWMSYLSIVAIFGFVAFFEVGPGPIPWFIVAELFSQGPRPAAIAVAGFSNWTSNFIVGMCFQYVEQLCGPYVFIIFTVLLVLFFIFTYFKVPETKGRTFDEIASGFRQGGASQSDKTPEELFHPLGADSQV

[6] = tested on: HEK-293T; assay: Cytotoxicity against HEK293T cells at 12.5 uM measured after 2 hrs by LDH release assay; format: cell-based; conditions: human
[7] = target: T1, Solute carrier family 2, facilitated glucose transporter member 1 (Homo sapiens); assay: Binding affinity to GLUT1 in human A549 cells assessed as cytotoxicity by measuring cell viability at 12.5 uM measured after 2 hrs in presence of GLUT1 inhibitor STF-31 by CCK8 assay relative to control; format: cell-based
Method in brief: (§3)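 A549 cells at 2×10^3/well, grown overnight, then preincubated 4 h in F12K/10% FBS with or without STF-31 (1 µM final). […] Incubated a further 2 h at 37 °C; viability by CCK-8.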

[8] = Drug uptake in GLUT1 knockout out human A549 cells at 12.5 uM measured after 2 hrs using FITC-labelled compound by fluorescence assay; format: ADME, cell-based; conditions: a549, 2 h
Method in brief: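 FITC-labelled peptide at 12.5 µM for 2 h, given to A549 cells and to A549 GLUT1-RNAi knockdown cells. Total and fluorescent cells counted by automated cell counter; n=3.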

[9] = target: T1, Solute carrier family 2, facilitated glucose transporter member 1 (Homo sapiens); assay: Binding affinity to GLUT1 in human A549 cells assessed as cytotoxicity by measuring cell viability at 12.5 uM measured after 2 hrs in absence of GLUT1 inhibitor STF-31 by CCK8 assay relative to control; format: cell-based; method in brief: as §3
[10] = Drug uptake in tumor of Balb/c nu/nu mouse xenografted with human A549 cells expressing luciferase gene at 3 mg/kg administered intratumorally measured after 6 hrs by fluorescence assay; format: ADME, organism-based, Neoplasm; conditions: in vivo, other
[11] = tested on: A549; assay: Antitumor activity against human A549 cells expressing luciferase gene xenografted in Balb/c nu/nu mouse assessed as reduction in tumor volume at 9 mg/kg, ip administered every 2 days for seven times measured on day 14 by bioluminescent imaging analysis; format: functional, organism-based; method in brief: as §2
[12] = Toxicity in Balb/c nu/nu mouse xenografted with human A549 cells expressing luciferase gene assessed as effect on kidney at 9 mg/kg, ip administered every 2 days for seven times measured on day 14 by H and E staining based assay; format: organism-based; conditions: in vivo, 48 h; method in brief: as §1
[13] = Toxicity in Balb/c nu/nu mouse xenografted with human A549 cells expressing luciferase gene assessed as effect on liver at 9 mg/kg, ip administered every 2 days for seven times measured on day 14 by H and E staining based assay; format: organism-based; conditions: in vivo, 48 h; method in brief: as §1
[14] = target: T1, Solute carrier family 2, facilitated glucose transporter member 1 (Homo sapiens); assay: Binding affinity to GLUT1 in human A549 cells assessed as cytotoxicity by measuring reduction in cell viability at 12.5 uM measured after 2 hrs in presence of GLUT1 inhibitor STF-31 by CCK8 assay; format: cell-based; method in brief: as §3
[15] = target: T1, Solute carrier family 2, facilitated glucose transporter member 1 (Homo sapiens); assay: Binding affinity to GLUT1 in human A549 cells assessed as cytotoxicity by measuring reduction in cell viability at 12.5 uM measured after 2 hrs in absence of GLUT1 inhibitor STF-31 by CCK8 assay; format: cell-based; method in brief: as §3
[16] = target: T1, Solute carrier family 2, facilitated glucose transporter member 1 (Homo sapiens); assay: Binding affinity to GLUT1 in human A549 cells assessed as cytotoxicity by measuring reduction in cell viability at 40 umol/L measured up to 24 hrs in presence of 10% serum by CCK8 assay; format: cell-based

Stability [2] | Drug uptake [8] | Drug uptake [10] | SMILES | Activity [1] | inhibition [3] | Activity [4] | Activity [5] [%] | Activity [6] | Activity [7] [%] | Activity [9] [%] | Activity [11] | Activity [12] | Activity [13] | Activity [14] | Activity [15] | Activity [16]
Stable | Not Active | Active | CC[C@H](C)[C@H](NC(=O)[C@H](Cc1ccccc1)NC(=O)[C@H](CCCNC(=N)N)NC(=O)[C@H](C)NC(=O)[C@@H](NC(=O)[C@H](CO)NC(=O)[C@H](CCCNC(=N)N)NC(=O)[C@H](CCSC)NC(=O)[C@H](C)NC(=O)[C@H](CCCNC(=N)N)NC(=O)[C@H](Cc1ccccc1)NC(=O)[C@H](Cc1c[nH]c2ccccc12)NC(=O)CNC(=O)[C@H](CCCNC(=N)N)NC(=O)CCCC(=O)NCCCO[C@@H]1O[C@H](CO)[C@@H](O)[C@H](O)[C@H]1O)[C@@H](C)CC)C(=O)N[C@@H](C)C(=O)N[C@@H](CCCNC(=N)N)C(=O)N[C@@H](CCC(=O)O)C(=O)N[C@@H](CCCNC(=N)N)C(=O)N[C@@H](CC(C)C)C(=O)N[C@@H](CCCNC(=N)N)C(=O)N[C@@H](CCC(=O)O)C(=O)N[C@@H](Cc1cnc[nH]1)C(=O)N[C@@H](CC(C)C)C(=O)O ({NH(CH2)3O(βDGlc)-Glutaryl}-RGWFRAMRSIARFIARERLREHL-OH) | Non-Toxic | Active | Active | 80 | Non-Toxic | 40 | 54 | Active | Non-Toxic | Non-Toxic |  |  | 
 |  |  | CC[C@H](C)[C@H](NC(=O)[C@H](Cc1ccccc1)NC(=O)[C@H](CCCNC(=N)N)NC(=O)[C@H](C)NC(=O)[C@@H](NC(=O)[C@H](CO)NC(=O)[C@H](CCCNC(=N)N)NC(=O)[C@H](CCSC)NC(=O)[C@H](C)NC(=O)[C@H](CCCNC(=N)N)NC(=O)[C@H](Cc1ccccc1)NC(=O)[C@H](Cc1c[nH]c2ccccc12)NC(=O)CNC(=O)[C@@H](N)CCCNC(=N)N)[C@@H](C)CC)C(=O)N[C@@H](C)C(=O)N[C@@H](CCCNC(=N)N)C(=O)N[C@@H](CCC(=O)O)C(=O)N[C@@H](CCCNC(=N)N)C(=O)N[C@@H](CC(C)C)C(=O)N[C@@H](CCCNC(=N)N)C(=O)N[C@@H](CCC(=O)O)C(=O)N[C@@H](Cc1cnc[nH]1)C(=O)N[C@@H](CC(C)C)C(=O)O (H-RGWFRAMRSIARFIARERLREHL-OH) |  |  |  |  |  |  |  |  |  |  | Active | Active | inactive
